Data from ChEMBL document CHEMBL1121582, “Structure-activity relationship of diphenylthiourea antivirals” (1980).

What was measured:
Assay type in all cases: functional
Poliovirus 1 [1] = experiment: Antiviral activity was evaluated in vitro against human poliovirus as inhibition zone in agar-diffusion plaque-inhibition test
How it was run: (§1)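 FL cell monolayers were infected with virus (adsorption 60 min at 20 °C) at a dose giving semiconfluent plaques in 24-48 h at 37 °C. Cells were overlaid with 1% agar in Eagle medium with 10% heated calf serum. 0.1 mL of compound, usually a 2-4% solution, went into 6 mm glass cylinders set in the agar. A second overlay held 0.02% neutral red. Plaque-inhibition and cytotoxicity zone diameters (mm) were read using 3-5 cylinders in at least two dishes. Grading: -, ≤5 mm; ±, 6-10; +, 11-20; ++, ≥20.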

Homo sapiens [2] = species on record: Homo sapiens; experiment: Antiviral activity was evaluated in vitro against human poliovirus as antiviral affect in agar-diffusion plaque-inhibition test (+/- => inhibition, diameter = 6-10 mm); how it was run: as §1
cells [3] = conditions: Homo sapiens
cells [4] = conditions: Homo sapiens; remark: listed apart in the source
Homo sapiens [5] = species on record: Homo sapiens; experiment: Antiviral activity was evaluated in vitro against human Coxsackie virus as antiviral affect in agar-diffusion plaque-inhibition test(- => inhibition, diameter < = 5 mm); how it was run: as §1
[6] = Antiviral activity was evaluated in vitro against human ECHO virus as toxicity zone in agar-diffusion plaque-inhibition test; how it was run: as §1
Homo sapiens [7] = species on record: Homo sapiens; experiment: Antiviral activity was evaluated in vitro against human ECHO virus as antiviral affect in agar-diffusion plaque-inhibition test(- => inhibition, diameter < = 5 mm); how it was run: as §1
[8] = Antiviral activity was evaluated in vitro against human Coxsackie virus as toxicity zone in agar-diffusion plaque-inhibition test; how it was run: as §1
Poliovirus 1 [9] = experiment: Antiviral activity was evaluated in vitro against human poliovirus as toxicity zone in agar-diffusion plaque-inhibition test; how it was run: as §1
Homo sapiens [10] = species on record: Homo sapiens; experiment: Antiviral activity was evaluated in vitro against human ECHO virus as antiviral affect in agar-diffusion plaque-inhibition test (+/- =>inhibition, diameter 6-10 mm); how it was run: as §1
Homo sapiens [11] = species on record: Homo sapiens; experiment: Antiviral activity was evaluated in vitro against human Coxsackie virus as antiviral affect in agar-diffusion plaque-inhibition test (+/- => inhibition, diameter 6-10 mm); how it was run: as §1
[12] = Antiviral activity was evaluated in vitro against human poliovirus as antiviral affect in agar-diffusion plaque-inhibition test - => inhibition diameter < = 5 mm; how it was run: as §1
[13] = Antiviral activity was evaluated in vitro against human ECHO virus as antiviral affect in agar-diffusion plaque-inhibition test (- => inhibition, diameter < = 5 mm)
How it was run: (§2)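 FL cell monolayers in 90 mm dishes infected with virus dose giving semiconfluent plaques (adsorption 60 min, 20 °C), then 1% agar overlay in Eagle MM with 10% heated calf serum. Compound, 0.1 mL of usually 2-4% ethanol solution, was placed in 6 mm glass cylinders set in the agar. Concentrations were preliminarily checked as well-tolerated by the cells. Incubation was 24-48 h at 37 °C, followed by a second overlay of 1.5% agar with 0.02% neutral red. Read-out was the diameter of the plaque-inhibition zone and the cytotoxicity zone, using 3-5 cylinders per compound in ≥2 dishes. Scoring: - Δϕ ≤5 mm; ± 6-10; + 11-20; ++ ≥20 mm.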

Homo sapiens [14] = species on record: Homo sapiens; experiment: Antiviral activity was evaluated in vitro against human Coxsackie virus as antiviral affect in agar-diffusion plaque-inhibition test (- => inhibition, diameter < = 5 mm); how it was run: as §2
[15] = Antiviral activity was evaluated in vitro against human poliovirus as antiviral affect in agar-diffusion plaque-inhibition test (- => inhibition, diameter < = 5 mm); how it was run: as §1
Homo sapiens [16] = species on record: Homo sapiens; experiment: Antiviral activity was evaluated in vitro against human poliovirus as antiviral affect in agar-diffusion plaque-inhibition test(- => inhibition, diameter < = 5 mm); how it was run: as §1
Homo sapiens [17] = species on record: Homo sapiens; experiment: Antiviral activity was evaluated in vitro against human ECHO virus as antiviral affect in agar-diffusion plaque-inhibition test (+ => inhibition diameter = 11-20 mm); how it was run: as §1
Homo sapiens [18] = species on record: Homo sapiens; experiment: Antiviral activity was evaluated in vitro against human Coxsackie virus as antiviral affect in agar-diffusion plaque-inhibition test (- =>inhibition, diameter < = 5 mm); how it was run: as §2
cells [19] = conditions: Homo sapiens; remark: listed apart in the source
Homo sapiens [20] = species on record: Homo sapiens; experiment: Antiviral activity was evaluated in vitro against human Coxsackie virus as antiviral affect in agar-diffusion plaque-inhibition test (- => inhibition diameter < = 5 mm); how it was run: as §2
Homo sapiens [21] = species on record: Homo sapiens; experiment: Antiviral activity was evaluated in vitro against human ECHO virus as antiviral affect in agar-diffusion plaque-inhibition test (- => inhibition diameter < = 5 mm); how it was run: as §2
Homo sapiens [22] = species on record: Homo sapiens; experiment: Antiviral activity was evaluated in vitro against human poliovirus as antiviral affect in agar-diffusion plaque-inhibition test (- => inhibition diameter < = 5 mm); how it was run: as §1

O=C(Nc1ccccc1)Nc1cccc(O)c1
Inhibition zone (Poliovirus 1 [1]): 13.3 mm
Antiviral effect (Homo sapiens [2]): Not toxic
inhibition at 200 µM (cells [3]): 96.3%
inhibition at 100 µM (cells [4]): 66.3%
Antiviral effect (Homo sapiens [5]): Not toxic
Toxicity zone [6]: 6.5 mm
Antiviral effect (Homo sapiens [7]): Not toxic
Toxicity zone [8]: 6.5 mm
Toxicity zone (Poliovirus 1 [9]): 7.3 mm

Nc1ccccc1/N=C(/S)Nc1ccccc1
Inhibition zone (Poliovirus 1 [1]): 28 mm
inhibition at 200 µM (cells [3]): 98.7%
Antiviral effect (Homo sapiens [5]): Not toxic
Toxicity zone [6]: 37 mm
Antiviral effect (Homo sapiens [7]): Not toxic
Toxicity zone [8]: 41 mm
Toxicity zone (Poliovirus 1 [9]): 9 mm

Oc1cccc(/N=C(\S)Nc2cccc(O)c2)c1
Inhibition zone (Poliovirus 1 [1]): 26.7 mm
inhibition at 200 µM (cells [3]): 89%
inhibition at 100 µM (cells [4]): 73.5%
Toxicity zone [6]: 29 mm
Antiviral effect (Homo sapiens [10]): +/-
Toxicity zone [8]: 33.3 mm
Toxicity zone (Poliovirus 1 [9]): 11.4 mm
Antiviral effect (Homo sapiens [11]): +/-

O=C(Nc1ccccc1)Nc1ccc(O)cc1
Inhibition zone (Poliovirus 1 [1]): 0 mm
Toxicity zone (Poliovirus 1 [9]): 0 mm
Antiviral effect [12]: Not toxic

O=C(O)c1cccc(N/C(S)=N/c2ccccc2)c1
Antiviral effect [13]: Not toxic
Antiviral effect (Homo sapiens [14]): Not toxic
Antiviral effect [15]: Not toxic

Nc1cccc(O)c1 [3-AMINOPHENOL]
Inhibition zone (Poliovirus 1 [1]): 0 mm
Toxicity zone (Poliovirus 1 [9]): 0 mm
Antiviral effect [12]: Not toxic

Nc1ccccc1NC(=O)Nc1ccccc1
Inhibition zone (Poliovirus 1 [1]): 0 mm
Toxicity zone (Poliovirus 1 [9]): 0 mm
Antiviral effect [12]: Not toxic

Oc1ccc(/N=C(\S)Nc2ccc(O)cc2)cc1
Inhibition zone (Poliovirus 1 [1]): 0 mm
Antiviral effect (Homo sapiens [16]): Not toxic
Toxicity zone (Poliovirus 1 [9]): 0 mm

Nc1cccc(NC(=O)Nc2ccccc2)c1
Inhibition zone (Poliovirus 1 [1]): 0 mm
Toxicity zone (Poliovirus 1 [9]): 0 mm
Antiviral effect [12]: Not toxic

O=C(Nc1ccccc1)Nc1ccccc1O
Inhibition zone (Poliovirus 1 [1]): 36.2 mm
Toxicity zone (Poliovirus 1 [9]): 32 mm
Antiviral effect [15]: Not toxic

Nc1cccc(N/C(S)=N/c2ccccc2)c1
Inhibition zone (Poliovirus 1 [1]): 28.3 mm
inhibition at 200 µM (cells [3]): 100%
Toxicity zone [6]: 20 mm
Toxicity zone [8]: 16.7 mm
Toxicity zone (Poliovirus 1 [9]): 18 mm

Nc1ccccc1/N=C(\S)Nc1ccccc1N
Inhibition zone (Poliovirus 1 [1]): 53.7 mm
Toxicity zone [6]: 43.5 mm
Antiviral effect (Homo sapiens [17]): Not toxic
Toxicity zone [8]: 34 mm
Toxicity zone (Poliovirus 1 [9]): 39.4 mm
Antiviral effect (Homo sapiens [11]): +/-

Oc1ccc(N/C(S)=N/c2ccccc2)cc1
Antiviral effect [13]: Not toxic
Antiviral effect (Homo sapiens [2]): +/-

Nc1ccc(/N=C(\S)Nc2ccc(N)cc2)cc1
Inhibition zone (Poliovirus 1 [1]): 0 mm
Toxicity zone (Poliovirus 1 [9]): 0 mm
Antiviral effect [12]: Not toxic

CC(=O)Nc1cccc(O)c1 [METACETAMOL]
Inhibition zone (Poliovirus 1 [1]): 0 mm
Toxicity zone (Poliovirus 1 [9]): 0 mm
Antiviral effect [15]: Not toxic

Oc1ccccc1/N=C(/S)Nc1ccccc1
Antiviral effect [13]: Not toxic
Antiviral effect (Homo sapiens [18]): Not toxic
Antiviral effect [15]: Not toxic

O=C(O)c1ccccc1/N=C(/S)Nc1ccccc1
Antiviral effect (Homo sapiens [14]): Not toxic

Nc1ccc(NC(=O)Nc2ccccc2)cc1
Inhibition zone (Poliovirus 1 [1]): 0 mm
Toxicity zone (Poliovirus 1 [9]): 0 mm
Antiviral effect [12]: Not toxic

Oc1cccc(N/C(S)=N/c2ccccc2)c1
Inhibition zone (Poliovirus 1 [1]): 33 mm
inhibition at 200 µM (cells [3]): 99.9%
Toxicity zone (Poliovirus 1 [9]): 15.8 mm
inhibition at 100 µM (cells [19]): 99.4%

NC(N)=S [THIOUREA]
Inhibition zone (Poliovirus 1 [1]): 26 mm
Toxicity zone (Poliovirus 1 [9]): 22 mm
Antiviral effect [12]: Not toxic

O=C(O)c1ccc(N/C(S)=N/c2ccccc2)cc1O
Inhibition zone (Poliovirus 1 [1]): 36.1 mm
inhibition at 200 µM (cells [3]): 99.9%
Toxicity zone (Poliovirus 1 [9]): 17.9 mm

Nc1ccc(N/C(S)=N/c2ccccc2)cc1
Inhibition zone (Poliovirus 1 [1]): 0 mm
Antiviral effect (Homo sapiens [20]): Not toxic
Antiviral effect (Homo sapiens [21]): Not toxic
Toxicity zone (Poliovirus 1 [9]): 0 mm
Antiviral effect (Homo sapiens [22]): Not toxic

O=C(O)c1ccc(N/C(S)=N/c2ccccc2)cc1
Antiviral effect [13]: Not toxic
Antiviral effect (Homo sapiens [14]): Not toxic
Antiviral effect [15]: Not toxic
